The source made the active and inactive calls.

The subject of one assay is Mus musculus. The assay can be described thus: Antidepressant activity in Swiss-Webster mouse assessed as prevention of reserpine-induced ptosis at 10 to 50 mg/kg, ip. The class given is functional, organism-based.
For `CN(C)C1CCc2[nH]c3ccccc3c2C1` (stereo not drawn) [CYCLINDOLE], the outcome was Active.

With `Cc1cccc2[nH]c3c(c12)CC(N(C)C)CC3` (stereo not drawn), the result was Active.

For `CN(C)CCCN1c2ccccc2CCc2ccccc21`, the outcome was Active.

In another assay the test system is Mus musculus. The assay can be described thus: Antidepressant activity in Swiss-Webster mouse assessed as prevention of reserpine-induced ptosis at 30 to 50 mg/kg, ip. The class given is functional, organism-based.
As for `CN(C)C1CCc2[nH]c3c(F)cc(F)cc3c2C1` (stereo not drawn) [FLUCINDOLE], the result was inactive.

The next assay has as its system Mus musculus. Kind of assay: Antidepressant activity in Swiss-Webster mouse assessed as prevention of reserpine-induced ptosis at 1 to 50 mg/kg, ip. In kind it is functional, organism-based. A digest of the protocol: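 Male Swiss-Webster mice (18-24 g) given test compounds intraperitoneally at 50, 30, 10, 1 and 0.5 mg/kg (free base), then scored for reserpine-induced ptosis. Active means a statistically significant decrease in ptosis (p < 0.05, two-tailed).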
On to `CN(C)CCCN1c2ccccc2Sc2ccc(Cl)cc21` [CHLORPROMAZINE], for which the result was inactive.

A further assay deals with Mus musculus. Kind of assay: Antidepressant activity in Swiss-Webster mouse assessed as prevention of reserpine-induced ptosis at 30 mg/kg, ip. In kind it is functional, organism-based. Set-up: dose 30 mg/kg.
For the molecule `Cc1cc(Cl)cc2[nH]c3c(c12)CC(N(C)C)CC3` (stereo not drawn), the outcome was Active.

Take `COc1ccc2c3c([nH]c2c1)CCC(N(C)C)C3` (stereo not drawn): the result was Active.

`CCn1c2c(c3ccccc31)CC(N(C)C)CC2` (stereo not drawn): the result was Active.

Consider `Cc1ccc(C)c2c3c([nH]c12)CCC(N(C)C)C3` (stereo not drawn), for which the outcome was Active.

With `CN(C)C1CCc2[nH]c3cccc(C(F)(F)F)c3c2C1` (stereo not drawn), the outcome was Active.

As for `CNC1CCc2[nH]c3ccccc3c2C1` (stereo not drawn), the outcome was Active.

As to `NC1CCc2[nH]c3ccccc3c2C1` (stereo not drawn), the outcome was Active.

Turning to `COc1ccc(Cl)c2c3c([nH]c12)CCC(N(C)C)C3` (stereo not drawn), the outcome was Active.

Consider `CCOC(=O)c1cccc2[nH]c3c(c12)CC(N(C)C)CC3` (stereo not drawn), for which the outcome was Active.

On to `CN(C)C1CCc2[nH]c3c(F)cc(F)cc3c2C1` (stereo not drawn) [FLUCINDOLE], for which the result was inactive.

For the next assay, the system named is Mus musculus. The assay can be described thus: Antidepressant activity in Swiss-Webster mouse assessed as prevention of reserpine-induced ptosis at 10 mg/kg, ip. In kind it is functional, organism-based. Set-up: dose 10 mg/kg.
With `CN(C)C1CCc2c(c3ccccc3n2Cc2ccc(Cl)cc2)C1` (stereo not drawn), the outcome was inactive.

As for `CCNC1CCc2[nH]c3ccccc3c2C1` (stereo not drawn), the result was inactive.

On to `CCCNC1CCc2[nH]c3ccccc3c2C1` (stereo not drawn), for which the result was inactive.

Regarding `CN(C)C1CCc2[nH]c3ccccc3c2C1` (stereo not drawn) [CYCLINDOLE], the outcome was Active.

In the case of `COc1ccc2[nH]c3c(c2c1)CC(N(C)C)CC3` (stereo not drawn), the outcome was inactive.

For the molecule `CCCc1cccc2c3c([nH]c12)CCC(N(C)C)C3` (stereo not drawn), the result was Active.

As to `CN(C)CCn1c2c(c3ccccc31)CC(N(C)C)CC2` (stereo not drawn), the result was inactive.

Take `CN(C)C1CCc2c(c3ccccc3n2C)C1` (stereo not drawn): the outcome was inactive.

On to `CCc1cccc2c3c([nH]c12)CCC(N(C)C)C3` (stereo not drawn), for which the outcome was Active.

On to `CN(C)C1CCc2[nH]c3cccc(F)c3c2C1` (stereo not drawn), for which the outcome was Active.

As for `CN(C)CCCn1c2c(c3ccccc31)CC(N(C)C)CC2` (stereo not drawn), the result was inactive.

`CNC1CCc2[nH]c3cccc(C)c3c2C1` (stereo not drawn): the result was Active.

In the case of `CN(C)C1CCc2c(c3ccccc3n2Cc2ccccc2)C1` (stereo not drawn), the result was inactive.

For `Cc1cccc2[nH]c3c(c12)CC(N(C)C)CC3` (stereo not drawn), the outcome was Active.

On to `Cc1ccc(F)c2[nH]c3c(c12)CC(N(C)C)CC3` (stereo not drawn), for which the result was Active.

Turning to `CC(=O)NC1CCc2[nH]c3ccccc3c2C1` (stereo not drawn), the result was inactive.

Regarding `Cc1cc(Cl)c2c3c([nH]c2c1)CCC(N(C)C)C3` (stereo not drawn), the result was Active.

Turning to `CCCCNC1CCc2[nH]c3ccccc3c2C1` (stereo not drawn), the result was inactive.

With `Cc1ccc2c3c([nH]c2c1)CCC(N(C)C)C3` (stereo not drawn), the outcome was Active.

For `CCOC(=O)Cn1c2c(c3ccccc31)CC(N(C)C)CC2` (stereo not drawn), the outcome was Active.

Another assay relates to Mus musculus. The assay can be described thus: Antidepressant activity in Swiss-Webster mouse assessed as prevention of reserpine-induced ptosis at 50 mg/kg, ip. In kind it is functional, organism-based. Further details: dose 50 mg/kg.
Regarding `CN(C(=O)c1ccccc1)C1CCc2[nH]c3c(F)cc(F)cc3c2C1` (stereo not drawn), the result was inactive.

In the case of `CCOC(=O)CCn1c2c(c3ccccc31)CC(N(C)C)CC2` (stereo not drawn), the outcome was inactive.

`Fc1cc(F)c2[nH]c3c(c2c1)CC(N1CCCCC1)CC3` (stereo not drawn): the outcome was inactive.

As to `C=CCn1c2c(c3ccccc31)CC(N(C)C)CC2` (stereo not drawn), the outcome was inactive.

On to `CN(C)C1CCc2c(c3ccccc3n2CCC(=O)O)C1` (stereo not drawn), for which the result was inactive.

As for `c1ccc(N2CCN(C3CCc4[nH]c5ccccc5c4C3)CC2)cc1` (stereo not drawn), the result was inactive.

`CN(C)C1CCc2[nH]c3ccc(C(=O)O)cc3c2C1` (stereo not drawn): the result was inactive.

In the case of `CN(C)C1CCc2[nH]c3c(Cl)cccc3c2C1` (stereo not drawn), the outcome was inactive.

In the case of `CN(C)C1CCc2[nH]c3c(C(F)(F)F)cccc3c2C1` (stereo not drawn), the outcome was inactive.

On to `CN(C)C1CCc2[nH]c3c(Br)cccc3c2C1` (stereo not drawn), for which the outcome was inactive.

Turning to `CSc1cccc2c3c([nH]c12)CCC(N(C)C)C3` (stereo not drawn), the outcome was inactive.

For `Cc1ccc2[nH]c3c(c2c1)CC(N(C)C)CC3` (stereo not drawn), the result was inactive.

For the molecule `CN(C)C1CCc2[nH]c3c(OCc4ccccc4)cccc3c2C1` (stereo not drawn), the result was inactive.

In the case of `CNC1CCc2[nH]c3c(F)cc(F)cc3c2C1` (stereo not drawn), the result was inactive.

With `Cc1cc(C)c2[nH]c3c(c2c1)CC(N(C)C)CC3` (stereo not drawn), the outcome was inactive.

For the molecule `Cc1cc2[nH]c3c(c2cc1C)CC(N(C)C)CC3` (stereo not drawn), the result was Active.

Take `CN(C)C1CCc2[nH]c3ccc(O)cc3c2C1` (stereo not drawn): the outcome was Active.

`CCc1cccc2[nH]c3c(c12)CC(N(C)C)CC3` (stereo not drawn): the result was Active.

As for `Cc1cc(C)c2c3c([nH]c2c1)CCC(N(C)C)C3` (stereo not drawn), the outcome was Active.

In the case of `COc1cc2[nH]c3c(c2cc1OC)CC(N(C)C)CC3` (stereo not drawn), the outcome was inactive.

For the molecule `c1ccc2c3c([nH]c2c1)CCC(N1CCOCC1)C3` (stereo not drawn), the outcome was inactive.

Consider `CN(C)C1CCc2[nH]c3c(-c4ccccc4)cccc3c2C1` (stereo not drawn), for which the result was Active.

In the case of `CN(C)C1CCc2[nH]c3c(F)cccc3c2C1` (stereo not drawn), the outcome was inactive.

As for `c1ccc2c3c([nH]c2c1)CCC(N1CCCC1)C3` (stereo not drawn), the result was inactive.

For `CN(C)C1CCc2[nH]c3c(O)cccc3c2C1` (stereo not drawn), the result was inactive.

Take `CN(C)C1CCc2[nH]c3cc(O)ccc3c2C1` (stereo not drawn): the result was inactive.

Regarding `CN(C)C1CCc2c(c3ccccc3n2CC(=O)O)C1` (stereo not drawn), the outcome was inactive.

As to `CN(C)C1CCc2[nH]c3c(Cl)c(Cl)ccc3c2C1` (stereo not drawn), the result was Active.

Take `COc1cccc2c3c([nH]c12)CCC(N(C)C)C3` (stereo not drawn): the outcome was inactive.

Take `CN(C)C1CCc2[nH]c3ccc(Oc4ccccc4)cc3c2C1` (stereo not drawn): the outcome was inactive.

Consider `Cc1cccc2c3c([nH]c12)CCC(N(C)C)C3` (stereo not drawn), for which the result was inactive.

Turning to `CN(C)C1CCc2[nH]c3ccc(F)cc3c2C1` (stereo not drawn), the result was inactive.

Regarding `NC1CCc2[nH]c3c(F)cc(F)cc3c2C1` (stereo not drawn), the result was inactive.

`COc1cc(C(=O)OCCn2c3c(c4ccccc42)CC(N(C)C)CC3)cc(OC)c1OC` (stereo not drawn): the result was inactive.

Turning to `CN(C)C1CCc2[nH]c3ccc(OCc4ccccc4)cc3c2C1` (stereo not drawn), the outcome was inactive.

As to `CCN(CC)CCNC1CCc2[nH]c3ccccc3c2C1` (stereo not drawn), the outcome was inactive.

With `CN(Cc1ccccc1)C1CCc2[nH]c3c(F)cc(F)cc3c2C1` (stereo not drawn), the result was inactive.

With `Cc1cccc2c1c1c(n2C)CCC(N(C)C)C1` (stereo not drawn), the outcome was Active.

For the molecule `CN(C)C1CCc2[nH]c3cc(F)ccc3c2C1` (stereo not drawn), the outcome was inactive.

For `c1ccc2c3c([nH]c2c1)CCC(N1CCCCC1)C3` (stereo not drawn), the result was inactive.

As for `CN(C)C1CCc2[nH]c3c(Cl)cc(Cl)cc3c2C1` (stereo not drawn), the outcome was inactive.

Take `CNC1CCc2[nH]c3cc(C)ccc3c2C1` (stereo not drawn): the result was Active.

`Cc1ccc(Cl)c2[nH]c3c(c12)CC(N(C)C)CC3` (stereo not drawn): the outcome was Active.

The subject of a further assay is Rattus norvegicus. The assay can be described thus: Antipsychotic activity in po dosed Sprague-Dawley rat assessed as prevention of d-amphetamine-induced stereotyped behavior measured for 1 min after 90, 100, and 110 mins injection of amphetamine. The class given is functional. A digest of the protocol: (§1)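 Male Sprague-Dawley rats, 100-130 g, given compound orally at graded doses (free base), starting at 32 mg/kg, 4 h before d-amphetamine sulfate sc at 3.7 mg/kg (free base). One-minute observations at 90, 100 and 110 min. ED50 with confidence limits calculated.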
In general, ED50 refers to the dose that gives a 50% effect, or the effect in half of the subjects. `CN(C)C1CCc2[nH]c3ccccc3c2C1` (stereo not drawn) [CYCLINDOLE]: the ED50 was 10.3 mg/kg.

For the molecule `CN(C)CCCN1c2ccccc2Sc2ccc(Cl)cc21` [CHLORPROMAZINE], the ED50 came to 8.6 mg/kg.

In the case of `CN(C)C1CCc2[nH]c3c(F)cc(F)cc3c2C1` (stereo not drawn) [FLUCINDOLE], the ED50 is 1.4 mg/kg.

In another assay the test system is Rattus norvegicus. The assay can be described thus: Antipsychotic activity in Sprague-Dawley rat assessed as prevention of d-amphetamine-induced stereotyped behavior at 32 mg/kg, po measured for 1 min after 90, 100, and 110 mins injection of amphetamine. The class given is functional, organism-based. Further details: dose 32 mg/kg. A digest of the protocol:
as §1
Consider `Cc1cccc2[nH]c3c(c12)CC(N(C)C)CC3` (stereo not drawn), for which the outcome was inactive.

For the molecule `CN(C)CCCN1c2ccccc2CCc2ccccc21`, the result was inactive.

The values above are taken from ChEMBL document CHEMBL3272100, “3-Aminotetrahydrocarbazoles as a new series of central nervous system agents” (1977).
